# GC-A act – GC-A stimulated cGMP production enhancers – HEK293 GC-A cells, cGMP TR-FRET, EC30 ANP, primary screen. Atrial natriuretic peptide receptor 1 (Homo sapiens), P16066. activation, % at 10 µM. AID 1671463, 2021. 0% at EC30 ANP, 100% saturating ANP. 370,000 compounds, 0.14% hits; in the data active = activation above about 40%
# Target sequence (P16066 whole entry, looked up): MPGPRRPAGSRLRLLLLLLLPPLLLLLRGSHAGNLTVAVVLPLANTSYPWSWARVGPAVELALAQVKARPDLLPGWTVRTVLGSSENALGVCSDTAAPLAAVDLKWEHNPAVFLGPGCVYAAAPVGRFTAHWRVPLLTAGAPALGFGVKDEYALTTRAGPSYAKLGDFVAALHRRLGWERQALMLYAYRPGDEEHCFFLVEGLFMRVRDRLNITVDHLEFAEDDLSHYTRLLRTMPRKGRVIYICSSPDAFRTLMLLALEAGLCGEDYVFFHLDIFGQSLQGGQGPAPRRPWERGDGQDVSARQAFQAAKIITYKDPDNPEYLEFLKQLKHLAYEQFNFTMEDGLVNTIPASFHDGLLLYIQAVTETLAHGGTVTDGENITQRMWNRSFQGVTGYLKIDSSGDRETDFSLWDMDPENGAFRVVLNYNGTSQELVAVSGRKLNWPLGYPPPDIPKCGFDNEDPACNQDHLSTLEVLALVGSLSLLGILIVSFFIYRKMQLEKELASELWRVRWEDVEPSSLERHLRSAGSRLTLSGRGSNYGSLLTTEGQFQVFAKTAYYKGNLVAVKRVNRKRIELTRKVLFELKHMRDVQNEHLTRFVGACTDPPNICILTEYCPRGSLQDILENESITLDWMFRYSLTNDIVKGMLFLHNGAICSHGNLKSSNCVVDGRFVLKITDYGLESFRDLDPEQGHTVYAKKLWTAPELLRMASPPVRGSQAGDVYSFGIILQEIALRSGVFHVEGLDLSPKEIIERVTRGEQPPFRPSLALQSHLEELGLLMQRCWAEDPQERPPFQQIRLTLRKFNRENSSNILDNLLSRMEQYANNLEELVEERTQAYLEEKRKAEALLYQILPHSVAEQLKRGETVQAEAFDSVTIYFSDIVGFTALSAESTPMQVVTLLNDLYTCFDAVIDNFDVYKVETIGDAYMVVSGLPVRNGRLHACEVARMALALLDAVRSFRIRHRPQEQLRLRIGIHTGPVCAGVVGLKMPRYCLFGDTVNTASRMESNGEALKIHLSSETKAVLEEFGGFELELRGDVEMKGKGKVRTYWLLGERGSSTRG
# Vif imaging – HIV Vif self-association inhibitors, primary screen, imaging, HEK293T, single point. HEK293T cells, Vif self-association by quenched fluorescence, 24 h. inhibition, % at 7.49 µM. 340,000 compounds, 0.35% hits; in the data active = inhibition above about 50%, passing the limit was not always enough; inconclusive = no clear call, values can overlap the other calls; inactive = below about 31%
# XiGFP reactiv – activators of inactive X chromosome reactivation, primary screen, imaging, XiGFP fibroblasts, GFP high-content imaging, set 2; 360,000 compounds, 0.055% hits; XiGFP mouse fibroblasts, % GFP-positive cells imaging, 3 d; cells co-treated with 5-aza-dC sensitizer; scaled so ellipticine positive control = 100%; activation, % at 7.58 µM;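 active = mean normalized replicate activation at least 10% and every replicate at or above 10%; inconclusive = only one of the two criteria met; inactive = mean below 10% and not all replicates reach 10%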;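 also: 0% = median of on-plate neutral control wells and 100% = ellipticine 6 µM median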
#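 Assay system: SV40-immortalized XiGFP fibroblast cells, line 68-5-11; buffer or medium: DMEM plus 5-aza-dC sensitizer; compound: one concentration, pinned; timing: compounds 3 days, fix/stain 15 min at room temperature; benchmarks: positive control ellipticine, 6 µM final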
# NPR2 activator – human GC-B receptor activators, primary screen, HEK293 GC-B cells, cGMP TR-FRET, EC30 CNP | Atrial natriuretic peptide receptor 2 (Homo sapiens), P20594 | 0% at EC30 CNP, 100% saturating CNP | activation, % at 10 µM | 370,000 compounds, 0.11% hits | AID 1920062, 2024;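 active = activation at 10 µM reaching about 35% in either raw or pattern-adjusted values, limit read from the data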
# CaV13 ICDI inh – Disruptors of the CACNA1D IQ motif to Ca2+-dependent inactivation inhibitor domain association, primary screening, Förster resonance energy transfer in intact living …. HEK cells, CFP/YFP FRET ICDI-IQ, plate reader, 10 min; percent FRET-ratio fall versus neutral wells. inhibition, % at 12.3 µM. 340,000 compounds, 0.098% hits. AID 743397;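 active = mean replicate inhibition of at least 30% and at least 1% of replicates passing that level; inconclusive = only one of the two criteria is met; inactive = neither criterion is met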;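 also: 0% = median of the neutral control wells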
# Glyco luc inh – increase of ERlucT glycosylation luciferase signal, primary screen, N-linked glycosylation inhibitor project, D54 ERlucT cells, luminescence, set 2; D54 ERlucT glycosylation luciferase reporter, 24 h; percent of 100 nM tunicamycin response; reporter increase, % at 12.5 µM; 360,000 compounds, 0.23% hits; AID 588692, 2011;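 active = mean luciferase reporter signal, scaled so untreated is 0 and the glycosylation-blocking control 100, at or above a set limit in every replicate; inconclusive = mean reaches the limit but not every replicate does; inactive = mean below the limit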;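 also: luciferase carries N-glycosylation sites so blocking glycosylation raises the light; 0% = median of neutral control wells and 100% = median of 100 nM tunicamycin wells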
# * = called active by the depositor; i = inactive; ? = inconclusive; . = not tested or not shown; + = active, no number. In the library only some 0.7% were active in any assay of this set; here they are far more common.
SMILES,GC-A act,Vif imaging,XiGFP reactiv,NPR2 activator,CaV13 ICDI inh,Glyco luc inh
C[C@@H]1CN([C@H](C)CO)C(=O)c2cc(N(C)C)ccc2O[C@@H](C)CCCCO[C@@H]1CN(C)Cc1ccc(C(=O)Nc2ccccc2N)cc1,.,.,0,.,.,.
Nc1c(C(=O)Nc2ccc(S(=O)(=O)N3CCCC3)cc2)sc2nc3ccc(OC(F)(F)F)cc3cc12,3,96*,4,1,-6,100*
COc1ccc(-c2cccc(-c3nc4ccc(Cl)cn4c3NC3CCCCC3)c2)cc1,43*,1,0,50*,-10,-5
Cc1cc(=O)oc2cc(OC(=O)c3cncc(Br)c3)ccc12,-5,-2,0,3,45*,-1
CC1(C)Cc2c(c(N3CCOCC3)nc3sc4c(NN)ncnc4c23)CS1,-26,-5,.,-3,-6,-2
COc1ccc(/C=N/NC(=O)c2cccc(NC(=O)c3ccccc3Cl)c2)cc1OC,4,4,0,6,0,1
CCCOc1ccc(-c2c(C(=O)N/N=C/c3ccc(C)cc3)nnn2-c2nonc2N)cc1,-5,54*,0,0,-16,2
CNC(=O)COC(=O)c1cccnc1SC,1,.,.,0,.,2
Cc1noc(C)c1S(=O)(=O)N(C)C[C@@H]1Oc2ccc(NC(=O)Nc3ccc(C(F)(F)F)cc3)cc2CC(=O)N([C@H](C)CO)C[C@H]1C,.,.,-1,.,.,.
CN(C)S(=O)(=O)c1ccc(N2CCCC2)c(C(=O)Nc2nc3ccc(F)cc3s2)c1,8,8,0,6,-3,63*
COCCN(C(=O)CCC(=O)Nc1nccs1)C(C(=O)NC(C)(C)C)c1ccc(C)cc1 (stereo not drawn),-3,84*,0,2,-4,1
O=C(/C(=C/c1ccc(Cl)cc1)c1nc2ccccc2[nH]1)c1cccs1,.,-9,.,.,.,-9
NC(=O)CC(NC(=O)c1ccc(Br)cc1)c1ccc(N2CCN(c3ccccc3)CC2)c([N+](=O)[O-])c1 (stereo not drawn),-5,0,0,0,-5,4
COc1cccc(CNC(=O)COC(=O)c2ccc(C(=O)c3ccccc3)cc2)c1,0,14,0,1,-16,0
COc1ccc(OC)c(Nc2nc(-c3c(C)nc4ncccn34)cs2)c1,9,-11,0,0,-7,42*
Cc1ccc2c(c1)C1CN(C)CCC1N2S(=O)(=O)c1ccc(C#N)cc1 (stereo not drawn),0,55*,0,-3,-6,0
CO[C@@H]1CN(C)C(=O)c2cc(NC(=O)C3CC3)ccc2OC[C@H](C)N(Cc2nccs2)C[C@@H]1C,.,.,0,.,.,.
CCC(=O)N(C)C[C@H]1Oc2cc(C#Cc3ccccn3)ccc2S(=O)(=O)N([C@H](C)CO)C[C@H]1C,.,.,0,.,.,.
Cc1cccc(CN(C)C[C@@H]2Oc3ncc(C#CCN(C)C)cc3C(=O)N([C@H](C)CO)C[C@@H]2C)c1,.,.,0,.,.,.
Cc1cccc([C@@H]2[C@@H]3C(=O)N(Cc4ccccc4)C(=O)[C@@H]3[C@]3(Cc4ccccc4)C(=O)N(c4cccc(F)c4)C(=O)N23)c1,-12,.,0,-18,-10,34*
Cc1ccc(S(=O)(=O)Nc2ccc3c(c2)C(=O)N([C@@H](C)CO)C[C@H](C)[C@H](CN(C)C(=O)c2ccncc2)OCCCC[C@@H](C)O3)cc1,.,.,0,.,.,.
O=C(NCc1ccc(F)cc1)C1CCCN1C(=O)Nc1cccc(F)c1 (stereo not drawn),-1,-3,0,-4,64*,-1
CC(Nc1nc(-c2ccncc2)nc2ccccc12)c1ccccc1 (stereo not drawn),-11,5,0,1,-20,9
COc1ccc(NC(=O)N[C@@H]2CC[C@H](CC(=O)NC3CCCCC3)O[C@H]2CO)cc1,.,.,0,.,.,.
Oc1ccc(-c2nc3ccccn3c2NCc2ccc3c(c2)OCO3)cc1,7,19,.,0,.,0
SMILES,GC-A act,Vif imaging,XiGFP reactiv,NPR2 activator,CaV13 ICDI inh,Glyco luc inh
Cc1ccc2c(c1)cc(CN(C(=O)N1CCOCC1)C1CCCC1)c1nnnn12,-3,-5,0,0,-5,40*
CN(c1ccccc1)S(=O)(=O)c1ccc(NC(=O)c2nc(S(C)(=O)=O)ncc2Cl)cc1,49*,-16,0,38*,-15,-19
CC(C)NC(=O)/C(C#N)=C/c1cccc(NC(=O)c2ccccc2Cl)c1,8,-2,0,2,-5,2
CC(=O)c1cccc(Nc2c3c(nc4ccccc24)CCC3)c1,0,-10,0,0,-4,51*
Nc1nc2c(ncn2[C@@H]2O[C@H](C(=O)NCCCN3CCCC3=O)[C@@H](O)[C@H]2O)c(=O)[nH]1,49*,.,0,45*,-8,.
COCC#Cc1cnc2c(c1)C(=O)N([C@H](C)CO)C[C@@H](C)[C@@H](CN(C)C(=O)C1CCCCC1)O2,.,.,3,.,.,.
Cc1ccc(-n2nc3c(=O)n(CC(=O)NCCc4cccs4)nc(C)c3c2C)cc1,0,1,0,0,-3,1
C[C@H](CO)N1C[C@H](C)[C@H](CN(C)C(=O)c2ccncc2)OCc2cn(nn2)CCCC1=O,.,.,0,.,.,.
COc1ccc2c3c(n(C)c2c1)[C@@H](CO)N(C(=O)Nc1ccc(F)cc1)CC31CN(S(=O)(=O)c2cccc(F)c2)C1,.,.,0,.,.,.
CN(C)C(=O)CSc1nc2ccc(C(=O)c3ccccc3)cc2[nH]1,5,-3,0,-6,62*,-2
O=S(=O)(c1ccc(F)cc1)N1CC[C@@H]2[C@@H](CO)Nc3ccc(-c4ccc(F)cc4)cc3[C@@H]21,.,.,0,.,.,.
O=C(NCC[C@H]1CC[C@H](NS(=O)(=O)c2ccc(Cl)cc2)[C@@H](CO)O1)Nc1ccc(F)cc1,.,.,0,.,.,.
c1ccc2c(c1)C1=NCCN1c1ccccc1-2,2,-7,0,-9,-9,78*
Oc1[nH]c(=S)sc1/C=C1\C(c2ccccc2)=Nc2ccccc21,2,69*,3,-2,-9,1
C=CC[C@H](CC(=O)NCCO)C(=O)NC[C@@H](OC(=O)[C@@H](CC=C)CC(=O)OC(C)(C)C)c1ccccc1,-8,-10,1,69*,-11,1

# Screening data (PubChem BioAssay)
